Data: ChEMBL document CHEMBL4325864, “Discovery of new potent protein arginine methyltransferase 5 (PRMT5) inhibitors by assembly of key pharmacophores from known inhibitors” (Bioorg Med Chem Lett, 2018)
Values belong to the molecule of their own block, whether it stands above or below them. Active and inactive are the calls of the source. No cut-off for these calls is given here.

Legend:
PRMT5/MEP50 complex [1] = target: T1, PRMT5/MEP50 complex (Homo sapiens, UniProt O14744); experiment: Inhibition of recombinant human N-terminal FLAG-tagged PRMT5 (2 to end residues) /human N-terminal His-tagged MEP50 (2 to end residues) expressed in HEK293F cells pretreated for 15 mins followed by substrate and [3H]-SAM addition measured after 60 mins by scintillation proximity assay; type: cell-based
T1 sequence (O14744 whole entry): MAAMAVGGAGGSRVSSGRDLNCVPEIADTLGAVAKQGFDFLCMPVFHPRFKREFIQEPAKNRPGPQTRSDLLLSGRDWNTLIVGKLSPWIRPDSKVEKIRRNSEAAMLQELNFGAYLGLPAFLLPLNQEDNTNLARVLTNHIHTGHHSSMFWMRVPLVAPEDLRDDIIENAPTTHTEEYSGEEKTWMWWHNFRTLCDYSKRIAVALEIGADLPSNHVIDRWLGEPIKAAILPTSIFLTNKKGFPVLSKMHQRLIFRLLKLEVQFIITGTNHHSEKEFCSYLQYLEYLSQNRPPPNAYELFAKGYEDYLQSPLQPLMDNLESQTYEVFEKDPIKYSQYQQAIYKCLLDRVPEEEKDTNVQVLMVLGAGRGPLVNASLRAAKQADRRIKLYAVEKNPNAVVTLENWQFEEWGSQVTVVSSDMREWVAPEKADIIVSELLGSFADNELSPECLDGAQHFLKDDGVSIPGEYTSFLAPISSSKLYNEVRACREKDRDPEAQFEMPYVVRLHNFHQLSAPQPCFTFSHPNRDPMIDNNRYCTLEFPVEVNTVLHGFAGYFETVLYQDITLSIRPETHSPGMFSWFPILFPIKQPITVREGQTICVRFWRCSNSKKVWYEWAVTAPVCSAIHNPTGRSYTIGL
T1 sequence (Q9BQA1 whole entry, further chain): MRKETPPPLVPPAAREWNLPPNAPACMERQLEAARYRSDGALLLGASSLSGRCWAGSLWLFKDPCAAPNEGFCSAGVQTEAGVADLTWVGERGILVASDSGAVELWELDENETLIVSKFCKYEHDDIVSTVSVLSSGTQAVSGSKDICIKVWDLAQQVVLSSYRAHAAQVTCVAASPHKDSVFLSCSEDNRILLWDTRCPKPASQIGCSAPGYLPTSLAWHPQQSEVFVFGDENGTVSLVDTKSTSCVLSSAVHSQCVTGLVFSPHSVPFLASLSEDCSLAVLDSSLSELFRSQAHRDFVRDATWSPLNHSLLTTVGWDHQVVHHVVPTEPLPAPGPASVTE
Summary of the method: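 PRMT5 enzymatic inhibition measured by radiometric scintillation proximity assay; IC50 determined.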

KARPAS-422 [2] = experiment: Cell cycle arrest in human KARPAS422 cells assessed as accumulation of cells at S phase at 4 uM after 48 hrs by propidium iodide staining-based flow cytometric analysis (reference value: 47.8%); type: functional
[3] = target: T2, Protein arginine N-methyltransferase 5 (Homo sapiens, UniProt O14744); experiment: (§1) Non-competitive inhibition of recombinant human N-terminal FLAG-tagged PRMT5 (2 to end residues) /human N-terminal His-tagged MEP50 (2 to end residues) expressed in HEK293F cells pretreated for 15 mins followed by fixed peptide substrate and varying [3H]-SAM addition measured after 60 mins by scintillation proximity assay; type: cell-based
T2 sequence (O14744 whole entry): as the sequence (O14744 whole entry) above
Summary of the method: (§2)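 Mode of inhibition: IC50 values determined by radiometric scintillation proximity assay in the presence of various concentrations of peptide substrate and SAM; experiments performed in triplicate.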

PRMT5/MEP50 complex [4] = target: T1, PRMT5/MEP50 complex; experiment: Binding affinity to PRMT5 (unknown origin)/MEP50 (unknown origin) by SPR assay; type: protein-complex assay
Summary of the method: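 Direct binding to PRMT5 measured by surface plasmon resonance; equilibrium dissociation constant (KD) derived.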

KARPAS-422 [5] = experiment: Cell cycle arrest in human KARPAS422 cells assessed as accumulation of cells at G1 phase at 4 uM after 48 hrs by propidium iodide staining-based flow cytometric analysis (reference value: 39.56%); type: functional
[6] = target: T2, Protein arginine N-methyltransferase 5; experiment: Inhibition of PRMT5 in human SU-DHL4 cells assessed as decrease in symmetric arginine dimethylation of SmD3 after 4 days by Western blot analysis; type: cell-based; conditions: in the assay text read “after 72 hrs” for “after 4 days”
Summary of the method: (§3)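 KARPAS-422 and SU-DHL-4 cells treated across a concentration range; symmetric arginine dimethylation of SmD3 detected by Western blot with symmetric dimethyl arginine (SDMA) antibody.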

KARPAS-422 [7] = experiment: Induction of apoptosis in human KARPAS422 cells assessed as viable cells at 16 uM after 48 hrs by AnnexinV-FITC staining-based flow cytometric analysis (reference value: 91.3%); type: functional; conditions: KARPAS-422, 48 h, read-out: Activity
KARPAS-422 [8] = experiment: Antiproliferative activity against human KARPAS422 cells after 4 days by cell titer-glo luminescent cell viability assay; conditions: KARPAS-422, 96 h
MV4-11 = experiment: Antiproliferative activity against human MV4-11 cells after 4 days by cell titer-glo luminescent cell viability assay; conditions: MV4-11, 96 h
KARPAS-422 [9] = experiment: Cell cycle arrest in human KARPAS422 cells assessed as accumulation of cells at G1 phase at 8 uM after 48 hrs by propidium iodide staining-based flow cytometric analysis (reference value: 39.56%); type: functional
SUD4 = experiment: Antiproliferative activity against human SU-DHL4 cells after 4 days by cell titer-glo luminescent cell viability assay; conditions: SU-DHL-4, 96 h
KARPAS-422 [10] = experiment: Induction of apoptosis in human KARPAS422 cells assessed as viable cells at 8 uM after 48 hrs by AnnexinV-FITC staining-based flow cytometric analysis (reference value: 91.3%); type: functional; conditions: KARPAS-422, 48 h, read-out: Activity
KARPAS-422 [11] = experiment: Cell cycle arrest in human KARPAS422 cells assessed as accumulation of cells at S phase at 8 uM after 48 hrs by propidium iodide staining-based flow cytometric analysis (reference value: 47.8%); type: functional
KARPAS-422 [12] = experiment: Induction of apoptosis in human KARPAS422 cells assessed as necrotic cells at 8 uM after 48 hrs by AnnexinV-FITC staining-based flow cytometric analysis (reference value: 3.20%); type: functional
KARPAS-422 [13] = experiment: Induction of apoptosis in human KARPAS422 cells assessed as necrotic cells at 16 uM after 48 hrs by AnnexinV-FITC staining-based flow cytometric analysis (reference value: 3.20%); type: functional
KARPAS-422 [14] = experiment: Cell cycle arrest in human KARPAS422 cells assessed as accumulation of cells at G2/M phase at 16 uM after 48 hrs by propidium iodide staining-based flow cytometric analysis (reference value: 12.64%); type: functional
[15] = target: T3, Histone-arginine methyltransferase CARM1 (Homo sapiens, UniProt Q86X55); experiment: Inhibition of PRMT4 (unknown origin) pretreated for 15 mins followed by substrate and [3H]-SAM addition measured after 60 mins by scintillation proximity assay
T3 sequence (Q86X55 whole entry): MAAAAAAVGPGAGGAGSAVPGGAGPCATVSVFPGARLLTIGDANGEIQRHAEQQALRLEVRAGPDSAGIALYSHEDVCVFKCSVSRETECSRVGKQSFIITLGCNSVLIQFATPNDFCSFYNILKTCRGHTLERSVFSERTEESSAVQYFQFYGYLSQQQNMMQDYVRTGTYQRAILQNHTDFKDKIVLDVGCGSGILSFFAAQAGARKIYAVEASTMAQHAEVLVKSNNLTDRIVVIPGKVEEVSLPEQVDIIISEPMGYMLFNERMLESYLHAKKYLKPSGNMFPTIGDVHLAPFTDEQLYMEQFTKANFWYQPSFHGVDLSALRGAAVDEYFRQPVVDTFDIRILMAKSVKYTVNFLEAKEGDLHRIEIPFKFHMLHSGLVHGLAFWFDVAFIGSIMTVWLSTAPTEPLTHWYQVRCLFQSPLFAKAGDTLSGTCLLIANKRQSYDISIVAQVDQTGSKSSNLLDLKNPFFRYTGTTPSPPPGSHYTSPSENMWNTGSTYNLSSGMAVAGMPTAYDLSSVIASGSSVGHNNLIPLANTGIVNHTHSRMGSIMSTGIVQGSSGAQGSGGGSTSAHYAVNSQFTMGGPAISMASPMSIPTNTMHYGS
Summary of the method: (§4)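 PRMT1 and PRMT4 enzyme-inhibition assays used to assess selectivity; IC50 values determined for each enzyme.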

KARPAS-422 [16] = experiment: Induction of apoptosis in human KARPAS422 cells assessed as viable cells at 4 uM after 48 hrs by AnnexinV-FITC staining-based flow cytometric analysis (reference value: 91.3%); type: functional; conditions: KARPAS-422, 48 h, read-out: Activity
KARPAS-422 [17] = experiment: Induction of apoptosis in human KARPAS422 cells assessed as apoptotic cells at 8 uM after 48 hrs by AnnexinV-FITC staining-based flow cytometric analysis (reference value: 4.08%); type: functional
[18] = target: T2, Protein arginine N-methyltransferase 5; experiment: as §1, with “Competitive” for “Non-competitive”, “varying” for “fixed”, “fixed” for “varying”; type: cell-based; summary of the method: as §2
KARPAS-422 [19] = experiment: Cell cycle arrest in human KARPAS422 cells assessed as accumulation of cells at G1 phase at 16 uM after 48 hrs by propidium iodide staining-based flow cytometric analysis (reference value: 39.56%); type: functional
KARPAS-422 [20] = experiment: Cell cycle arrest in human KARPAS422 cells assessed as accumulation of cells at S phase at 16 uM after 48 hrs by propidium iodide staining-based flow cytometric analysis (reference value: 47.8%); type: functional
KARPAS-422 [21] = experiment: Induction of apoptosis in human KARPAS422 cells assessed as apoptotic cells at 16 uM after 48 hrs by AnnexinV-FITC staining-based flow cytometric analysis (reference value: 4.08%); type: functional
[22] = target: T2, Protein arginine N-methyltransferase 5; experiment: Inhibition of PRMT5 in human KARPAS422 cells assessed as decrease in symmetric arginine dimethylation of SmD3 after 4 days by Western blot analysis; type: cell-based; conditions: in the assay text read “after 72 h” for “after 4 days”; summary of the method: as §3
KARPAS-422 [23] = experiment: Cell cycle arrest in human KARPAS422 cells assessed as accumulation of cells at G2/M phase at 4 uM after 48 hrs by propidium iodide staining-based flow cytometric analysis (reference value: 12.64%); type: functional
[24] = target: Protein arginine N-methyltransferase 1 (Homo sapiens, UniProt Q99873); experiment: Inhibition of PRMT1 (unknown origin) pretreated for 15 mins followed by substrate and [3H]-SAM addition measured after 60 mins by scintillation proximity assay; summary of the method: as §4
Protein arginine N-methyltransferase 1, sequence (Q99873 whole entry): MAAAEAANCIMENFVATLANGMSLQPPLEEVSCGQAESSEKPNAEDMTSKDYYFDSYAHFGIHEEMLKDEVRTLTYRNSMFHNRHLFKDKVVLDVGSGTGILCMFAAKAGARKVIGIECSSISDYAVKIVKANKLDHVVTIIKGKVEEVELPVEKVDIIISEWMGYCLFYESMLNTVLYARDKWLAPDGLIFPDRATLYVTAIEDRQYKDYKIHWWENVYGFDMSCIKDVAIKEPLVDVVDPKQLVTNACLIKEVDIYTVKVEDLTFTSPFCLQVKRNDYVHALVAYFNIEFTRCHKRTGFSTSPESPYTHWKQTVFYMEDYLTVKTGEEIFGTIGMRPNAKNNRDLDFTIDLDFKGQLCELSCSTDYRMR

KARPAS-422 [25] = experiment: Induction of apoptosis in human KARPAS422 cells assessed as apoptotic cells at 4 uM after 48 hrs by AnnexinV-FITC staining-based flow cytometric analysis (reference value: 4.08%); type: functional
Pfeiffer = experiment: Antiproliferative activity against human Pfeiffer cells after 4 days by cell titer-glo luminescent cell viability assay; conditions: 96 h
KARPAS-422 [26] = experiment: Induction of apoptosis in human KARPAS422 cells assessed as necrotic cells at 4 uM after 48 hrs by AnnexinV-FITC staining-based flow cytometric analysis (reference value: 3.20%); type: functional
KARPAS-422 [27] = experiment: Induction of apoptosis in human KARPAS422 cells after 48 hrs by AnnexinV-FITC staining-based flow cytometric analysis; type: functional, cell-based
KARPAS-422 [28] = experiment: Cell cycle arrest in human KARPAS422 cells assessed as accumulation of cells at G2/M phase at 8 uM after 48 hrs by propidium iodide staining-based flow cytometric analysis (reference value: 12.64%); type: functional
KARPAS-422 [29] = experiment: Cell cycle arrest in human KARPAS422 cells assessed as accumulation of cells at G1 phase after 48 hrs by propidium iodide staining-based flow cytometric analysis; type: functional
[30] = target: T2, Protein arginine N-methyltransferase 5; experiment: Inhibition of full-length N-terminal FLAG-tagged PRMT5 (unknown origin) (1 to 637 residues) expressed in baculovirus infected Sf9 insect cells using histone H4 as peptide after 5 hrs in presence of [H3]AdoMet by scintillation proximity assay

IC50 (PRMT5/MEP50 complex [1]): 51.9 µM
Structure (SMILES): CC(=O)c1cccc(NC(=O)CCN2CCc3ccccc3C2)c1

IC50 (PRMT5/MEP50 complex [1]): > 100 µM
Structure (SMILES): COC(=O)c1cc(F)c(F)cc1NC(=O)CCN1CCc2ccccc2C1

IC50 (PRMT5/MEP50 complex [1]): > 100 µM
Structure (SMILES): O=C(CCN1CCc2ccccc2C1)Nc1cccc2ccccc12

IC50 (PRMT5/MEP50 complex [1]): > 100 µM
Structure (SMILES): Cc1ccc(NC(=O)CCN2CCc3ccccc3C2)c([N+](=O)[O-])c1

IC50 (PRMT5/MEP50 complex [1]): 60 µM
Structure (SMILES): COC(=O)c1ccccc1NC(=O)CN1CCc2ccccc2C1

IC50 (PRMT5/MEP50 complex [1]): 42.1 µM
Structure (SMILES): O=C(CCN1CCc2ccccc2C1)Nc1cccc(Cl)c1

inhibition [3]: Active
Kd (PRMT5/MEP50 complex [4]): 10.8 µM
inhibition [6]: inactive
IC50 (KARPAS-422 [8]): 9.1 µM
IC50 (MV4-11): 12.5 µM
IC50 [15]: > 200 µM
IC50 (PRMT5/MEP50 complex [1]): 2.71 µM
inhibition [18]: Active
inhibition [22]: Dose-dependent effect
IC50 [24]: > 200 µM
Structure (SMILES): N#Cc1c(Br)cccc1NC(=O)CCN1CCc2ccccc2C1
Activity (KARPAS-422 [2]): 41.52%
Activity (KARPAS-422 [5]): 44.75%
viability at 16 µM (KARPAS-422 [7]): 66.3%
Activity (KARPAS-422 [9]): 50.53%
IC50 (SUD4): 16.4 µM
viability at 8 µM (KARPAS-422 [10]): 88.1%
Activity (KARPAS-422 [11]): 37.72%
Activity (KARPAS-422 [12]): 2.93%
Activity (KARPAS-422 [13]): 8.76%
Activity (KARPAS-422 [14]): 9.48%
viability at 4 µM (KARPAS-422 [16]): 90.5%
Activity (KARPAS-422 [17]): 7.89%
Activity (KARPAS-422 [19]): 54.34%
Activity (KARPAS-422 [20]): 36.18%
Activity (KARPAS-422 [21]): 23.1%
Activity (KARPAS-422 [23]): 13.73%
Activity (KARPAS-422 [25]): 4.66%
IC50 (Pfeiffer): 11.1 µM
Activity (KARPAS-422 [26]): 2.35%
Activity (KARPAS-422 [27]): Dose-dependent effect
Activity (KARPAS-422 [28]): 11.75%
Activity (KARPAS-422 [29]): Dose-dependent effect

IC50 (PRMT5/MEP50 complex [1]): > 100 µM
Structure (SMILES): O=C(CCN1CCc2ccccc2C1)Nc1cccc2ncccc12

Structure (SMILES): Nc1ncnc2c1ncn2[C@@H]1O/C(=C\[C@@H](N)CC[C@H](N)C(=O)O)[C@@H](O)[C@H]1O
IC50 [30]: 0.035 µM

IC50 (PRMT5/MEP50 complex [1]): > 100 µM
Structure (SMILES): Cc1cccc(NC(=O)CCN2CCc3ccccc3C2)c1

IC50 (PRMT5/MEP50 complex [1]): 72.7 µM
Structure (SMILES): O=C(CCN1CCc2ccccc2C1)NNC(=O)c1ccccc1

IC50 (PRMT5/MEP50 complex [1]): > 100 µM
Structure (SMILES): Cc1cc([N+](=O)[O-])ccc1NC(=O)CCN1CCc2ccccc2C1

IC50 (PRMT5/MEP50 complex [1]): > 100 µM
Structure (SMILES): O=C(CCN1CCc2ccccc2C1)Nc1ccc(Oc2ccccc2)cc1
